Compound activity (PubChem BioAssay)
Shown are actives, neighbours in structure and some others; about 3.1% of the full set was active somewhere.
Ecoli rRNA inh: inhibits bacterial ribosomal RNA function over humanized ribosomes; 1.6% of 350,000 active; E. coli WT GFP vs humanized-ribosome RFP mutants, fluorescence, 24 h; active compounds read low; DMSO median 0, no signal -100; GFP signal change (wild-type ribosome), % (test concentration not listed);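 active means significant combined selectivity score with lowered wild-type GFP, culture density cut under 30%, mutant RFP and density less affected; inactive means any of these conditions unmet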
S100A4 inh HTS: S100A4-myosin IIA interaction inhibition; inhibition, % at 10.7 µM; AID 652163; 0.14% of 360,000 active; P26447; S100A4/TAMRA-MyoIIA peptide fluorescence polarization;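 active means mean inhibition of at least 70% across replicates, with every replicate also reaching that level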
Target sequence (P26447 whole entry, looked up): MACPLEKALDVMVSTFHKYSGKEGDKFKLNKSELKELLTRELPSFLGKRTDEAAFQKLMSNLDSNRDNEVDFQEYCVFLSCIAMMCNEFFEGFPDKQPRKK
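Test system – S100A4 monomer (human) · Compound – single-point compound testing · Schedule – 5 min incubation before reading · Probe or stimulus – TAMRA-labelled myosin IIA heavy-chain peptide probe, 5 nM · Benchmarks – neutral control DMSO, positive control TFP · Medium – Calcium-containing HEPES buffer, pH 7.2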
F508del corr: CFTR F508del correction in bronchial cells; CFBE cells, YFP halide quenching; stimulated with forskolin plus potentiator P3; % fluorescence drop versus neutral controls; activity (quench increase), % at 7.58 µM; 0.36% of 350,000 active; AID 720511;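 active means mean added fluorescence quench of at least 8% versus neutral control, with both replicates also reaching 8%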;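 further: cells transiently co-express mutant CFTR-F508del with the halide-sensitive YFP; corrector assay measuring rescue of mutant channel to the surface after 24 h compound exposure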
ERAP1 inh: inhibitors of human ERAP1 aminopeptidase | 0.15% of 340,000 active | Q9NZ08 | inhibition, % at 10.7 µM | recombinant ERAP1, Leu-AMC fluorescence, 60 min;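 active means mean replicate inhibition of at least 30%, or all replicates individually reaching that 30% level; inactive means mean below 30% and not every replicate reaching it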
SIRT5 inh: inhibitors of human sirtuin-5 desuccinylase; 1.1% of 330,000 active; inhibition, % at 15 µM; Purified SirT5, succinyl-peptide AMC, trypsin-coupled fluorescence; in the data active means inhibition above about 15%
Target sequence (Q9NXA8 whole entry, looked up): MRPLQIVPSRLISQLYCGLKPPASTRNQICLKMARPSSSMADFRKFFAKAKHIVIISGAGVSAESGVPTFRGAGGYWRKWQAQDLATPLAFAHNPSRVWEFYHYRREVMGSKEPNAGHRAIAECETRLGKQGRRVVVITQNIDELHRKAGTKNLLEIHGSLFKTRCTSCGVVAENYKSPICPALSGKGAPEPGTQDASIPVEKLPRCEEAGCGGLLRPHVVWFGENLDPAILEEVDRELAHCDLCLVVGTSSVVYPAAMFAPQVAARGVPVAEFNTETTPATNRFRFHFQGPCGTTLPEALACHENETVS
Numbers stand for hits; . = inactive; ? = inconclusive; / = not tested or not shown.

SMILES | Ecoli rRNA inh | S100A4 inh HTS | F508del corr | ERAP1 inh | SIRT5 inh
COC(=O)/C(C#N)=C/N(C)C | . | . | . | . | .
COc1ccc([C@H]2C/C=C\C[C@H](c3ccc(F)cc3)NC(=O)CCC(=O)N2)c(OC)c1 | . | / | / | / | /
CC(C)NC(=O)N(C)C[C@@H]1OCCCC[C@@H](C)Oc2ccc(NS(=O)(=O)c3cn(C)cn3)cc2C(=O)N([C@H](C)CO)C[C@@H]1C | . | . | . | . | .
O=C(c1cccs1)N1CCCc2ccccc21 | -24 | . | . | . | .
CC(=O)c1cnn(-c2c(Cl)cc(Cl)cc2Cl)c1C | -22.4 | . | . | . | .
CCSc1ncc(Cl)c(C(=O)Nc2ccccc2C)n1 | . | . | . | . | 32.9
COCC(=O)N1C[C@H]2[C@@H](c3ccccc31)[C@@H](CO)N2Cc1cc(F)ccc1F | . | . | . | . | .
Cn1cccc1C(=O)NC(=O)COC(=O)c1cc([N+](=O)[O-])ccc1Cl | . | . | . | . | .
COc1ccc2nc(NC(=O)Nc3cccc4ccccc34)sc2c1 | -23.2 | . | . | . | .
Cc1ccc(S(=O)(=O)N(C)C[C@@H]2Oc3ccc(NC(=O)Cn4cnnn4)cc3CC(=O)N([C@@H](C)CO)C[C@H]2C)cc1 | . | . | . | . | .
Cc1ccc(S(=O)(=O)N(C)C[C@@H]2Oc3c(NS(=O)(=O)c4ccc(Cl)cc4)cccc3C(=O)N([C@H](C)CO)C[C@@H]2C)cc1 | . | . | . | . | .
O=C(COc1ccc(Br)cc1)N1CCc2ccccc2C1 | -26 | . | . | . | .
O=C(O)[C@@H]1[C@@H](CO)[C@@H]2Cn3c(ccc(/C=C/c4ccccc4)c3=O)[C@@H]2N1C(=O)C1CCCC1 | . | 109.6 | . | . | .
CS(=O)(=O)N1CC(=O)N2[C@H](CO)[C@@H](c3ccc(C#Cc4ccc(F)cc4)cc3)[C@H]2C1 | . | . | . | . | .
CC(C)C(=O)Nc1cc(S(=O)(=O)Nc2cccc(Cl)c2)ccc1Cl | -22 | . | . | . | .
Cc1cc(NC(=O)c2ccc(Cl)cc2)n(CCC#N)n1 | . | . | . | . | .
COc1ccc(C#Cc2ccc3c(c2)[C@@H]2[C@@H](CCN2S(=O)(=O)c2ccccc2C)[C@@H](CO)N3)cc1 | . | . | . | . | .
C[C@@H]1CN([C@H](C)CO)C(=O)c2cccc(NC(=O)c3ccncc3)c2O[C@H]1CN(C)S(C)(=O)=O | . | . | . | . | 36
O=C(COc1ccc(-n2ccnc2)cc1)Nc1cccc(F)c1 | . | . | . | . | .
NC(=O)N/N=C(/CCCCCC/C(=N\NC(N)=O)c1ccccc1)c1ccccc1 | -26 | . | . | . | .
C[C@@H]1CN([C@@H](C)CO)C(=O)c2cc(/C=C/c3ccccc3)cnc2O[C@@H]1CN(C)C(=O)Cc1cccnc1 | . | . | . | . | .
CC(C)CC#Cc1ccc2c(c1)O[C@@H](CN(C)C(=O)c1cccc(F)c1)[C@@H](C)CN([C@@H](C)CO)S2(=O)=O | . | . | . | . | .
CC(=O)Nc1ccc(C(=O)CCl)cc1 | . | 94 | . | . | /
COc1cc(/C(C)=N/NC(=O)CN2CCN(S(=O)(=O)c3ccc(C)cc3)CC2)ccc1O | . | . | . | / | .
COc1ccc2c(c1)C(O)C(CO)C(C(=O)O)C2 (stereo unspecified) | . | . | 10.5 | . | .
SMILES | Ecoli rRNA inh | S100A4 inh HTS | F508del corr | ERAP1 inh | SIRT5 inh
Cc1nc(C(=O)Nc2ccccc2)sc1C1(C)CC(c2cccnc2)=NO1 (stereo unspecified) | . | . | . | . | /
C[C@@H]1CCCCO[C@@H](CN(C)C(=O)c2ccncc2)[C@@H](C)CN([C@@H](C)CO)C(=O)c2cc(NS(=O)(=O)c3ccccc3)ccc2O1 | . | . | . | . | .
Cc1c(C)n(C)c2ccc(C(=O)NCCN3CCOCC3)cc12 | . | . | . | . | 34
CO[C@@H]1CN(C)C(=O)c2ccc(NC(=O)Nc3ccccc3F)cc2OC[C@@H](C)NC[C@@H]1C | . | . | . | . | .
O=C(CSc1ccccc1)N/N=C/c1ccccc1O | -18.6 | . | . | . | .
O=C(C[C@H]1C=C[C@@H](NC(=O)C2CC2)[C@@H](CO)O1)Nc1ccccc1 | . | ? | . | . | .
O=C(C[C@@H]1C[C@H]2c3cc(NS(=O)(=O)c4ccc(F)cc4)ccc3O[C@H]2[C@@H](CO)O1)NCc1ccccc1 | . | . | . | . | .
COc1ccc(C2=Nc3ccccc3NC(=O)C2N(C(=O)c2cnc(C)cn2)c2ccc(N3CCOCC3)cc2)cc1 (stereo unspecified) | . | . | . | / | .
CCOc1ccc2oc(-c3ccccc3)c(C(=O)O)c2c1 | / | . | / | / | /
Fc1ccccc1Cc1noc(CN2CCCC(CN3CCOCC3)C2)n1 (stereo unspecified) | . | . | . | . | 22
CCOC(=O)CN1C(=O)S/C(=C\c2ccc(-c3ccc(C(=O)O)c(Cl)c3)o2)C1=O | -24 | . | . | . | .
COc1ccc(/C=N/NC(=O)c2ccccc2O)cc1Cn1nnc2ccccc21 | -23 | . | . | . | .
O=C(Cc1ccccc1)c1ccc(O)cc1 | . | . | . | . | 18
Cc1cc(C)c(OCCOCCN(C)C)c(Br)c1 | . | . | / | . | .
NS(=O)(=O)c1cc(C2(O)NC(=O)c3ccccc32)ccc1Cl (stereo unspecified) | . | . | 11.1 | . | .
Cc1ccc(CNS(=O)(=O)c2ccc3c(c2)NC(=O)C(C)S3)cc1 (stereo unspecified) | -33.8 | . | . | . | .
Cc1cccc(CN2C(=O)c3ccccc3Sc3ccc(C(=O)O)cc32)c1 | -21 | . | . | . | /
O=C(Cc1cccs1)N/N=C/c1ccccc1 | / | . | . | / | .
O=C1COc2ccc(C(=O)COC(=O)CCSc3ccc(Cl)cc3)cc2N1 | . | . | . | . | 16
O=C(CCc1ccccc1)NCC(c1ccco1)N1CCc2ccccc21 (stereo unspecified) | . | . | 14 | . | .
CN(C)CCCCOc1ccc(Br)cc1Cl | . | . | . | . | .
